According to ChEMBL document CHEMBL4028917, “(+)-Methyl (1R,2S)-2-{[4-(4-Chlorophenyl)-4-hydroxypiperidin-1-yl]methyl}-1-phenylcyclopropanecarboxylate [(+)-MR200] Derivatives as Potent and Selective Sigma Receptor Ligands: Stereochemistry and Pharmacological Properties” (J Med Chem, 2018):
pKi: −log10 of the molar value. Converted amounts (≈) assume the structure as drawn. The source made the active and inactive calls. The calls are words filed in the database; no cut-off is given here.

Assays:
Cavia porcellus = species on record: Cavia porcellus; experiment: Selectivity index, ratio of Ki for sigma2 receptor in guinea pig brain membrane […]; format: cell membranes
[1] = Displacement of [3H]-(+)-DTG from sigma2 receptor in guinea pig brain membrane after 120 mins by liquid scintillation counting method; format: cell membranes, Cavia porcellus
[2] = target: Sigma non-opioid intracellular receptor 1 (Cavia porcellus, UniProt Q60492); experiment: Displacement of [3H]-(+)-pentazocine from sigma1 receptor in guinea pig brain membrane after 150 mins by liquid scintillation counting method; format: cell membranes
Mus musculus [3] = experiment: Antinociceptive activity in CD1 mouse model of mechanical nociception assessed as effect on struggle response latency at 4 mg/kg, sc administered 30 mins before behavioral evaluation by paw pressure test; format: functional, organism-based
How it was run: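 Female CD1 mice (25–30 g). Paw pressure test: a blunt cone applied 450 g to the dorsal hindpaw until a struggle response; latency (s) recorded. Each hindpaw was tested twice, alternately, at 1 min intervals. Morphine or HPMC vehicle was given s.c. 30 min before testing. Values are the mean ± SEM of both hindpaws from 6–8 animals; one-way ANOVA with Bonferroni test.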

D(2) dopamine receptor = D(2) dopamine receptor (Rattus norvegicus, UniProt P61169); experiment: Displacement of [3H]-spiperone from dopamine D2 receptor in rat strriatum after 15 mins by liquid scintillation counting method
D(1A) dopamine receptor = D(1A) dopamine receptor (Rattus norvegicus, UniProt P18901); experiment: Binding affinity to dopamine D1 receptor in rat striatum by liquid scintillation counting method
Mus musculus [4] = experiment: Antinociceptive activity in sc dosed CD1 mouse model of mechanical nociception assessed as increase in morphine-induced struggle response latency administered 30 mins before behavioral evaluation by paw pressure test; format: functional, organism-based
How it was run: (§1)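 Female CD1 mice (25–30 g) in the paw pressure test. A 450 g blunt cone was pressed on the dorsal hindpaw until a struggle response, and latency (s) was recorded. Each hindpaw was tested twice, alternately, 1 min apart. Morphine (4 mg/kg) or HPMC vehicle was given s.c. 30 min before testing. Test drugs were given s.c. in HPMC 5 min before morphine. Mean ± SEM, 6–8 animals; one-way ANOVA with Bonferroni.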

Mus musculus [5] = experiment: Antinociceptive activity in CD1 mouse model of mechanical nociception assessed as increase in morphine-induced struggle response latency at 16 to 32 mg/kg, sc administered 30 mins before behavioral evaluation by paw pressure test; format: functional, organism-based; how it was run: as §1
Mus musculus [6] = experiment: Antinociceptive activity in CD1 mouse model of mechanical nociception assessed as effect on struggle response latency at 32 mg/kg, sc administered 30 mins before behavioral evaluation by paw pressure test; format: functional, organism-based; how it was run: as §1
Mus musculus [7] = experiment: Antinociceptive activity in CD1 mouse model of mechanical nociception assessed as increase in morphine-induced struggle response latency at 32 mg/kg, sc administered 30 mins before behavioral evaluation co-treated with 32 mg/kg, sc prototypical sigma1 receptor agonist PRE-084 administered 5 min before injection of morphine by paw pressure test; format: functional, organism-based; how it was run: as §1
Mus musculus [8] = experiment: Antinociceptive activity in CD1 mouse model of mechanical nociception assessed as effect on struggle response latency at 16 to 32 mg/kg, sc administered 30 mins before behavioral evaluation by paw pressure test; format: functional, organism-based; how it was run: as §1
Mus musculus [9] = experiment: Antinociceptive activity in CD1 mouse model of mechanical nociception assessed as increase in morphine-induced struggle response latency at 12 to 16 mg/kg, sc administered 30 mins before behavioral evaluation by paw pressure test; format: functional, organism-based; how it was run: as §1
[10] = Chemical stability of the compound at pH 7.4 assessed as half life; format: physicochemical; conditions: buffer
How it was run: (§2)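 Chemical stability was tested in vitro at 37 °C in aqueous buffer at pH 1.3 (non-enzymatic simulated gastric fluid) or pH 7.4. Half-life and k_obs were reported; means ± SD of three experiments.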

[11] = target: T1, 5-hydroxytryptamine receptor 3A (Rattus norvegicus) (UniProt P35563); experiment: Binding affinity to 5-HT3 receptor in rat cortex by liquid scintillation counting method
T1 sequence (whole entry): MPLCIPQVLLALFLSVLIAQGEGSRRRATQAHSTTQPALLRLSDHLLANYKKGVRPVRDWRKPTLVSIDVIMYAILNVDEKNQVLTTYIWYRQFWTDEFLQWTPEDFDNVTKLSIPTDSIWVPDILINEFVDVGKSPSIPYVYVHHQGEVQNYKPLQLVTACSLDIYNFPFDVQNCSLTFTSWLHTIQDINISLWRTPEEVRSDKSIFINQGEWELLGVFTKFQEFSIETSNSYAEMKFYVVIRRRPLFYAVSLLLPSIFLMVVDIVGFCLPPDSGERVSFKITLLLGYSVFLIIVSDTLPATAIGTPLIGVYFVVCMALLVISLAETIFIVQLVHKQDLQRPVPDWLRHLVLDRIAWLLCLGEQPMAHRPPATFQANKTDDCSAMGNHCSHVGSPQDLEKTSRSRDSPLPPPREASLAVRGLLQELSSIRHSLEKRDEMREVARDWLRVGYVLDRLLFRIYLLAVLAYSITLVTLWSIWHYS

[12] = Chemical stability at pH 7.4 assessed as observed rate constant; format: physicochemical; conditions: buffer; how it was run: as §2
[13] = target: D(3) dopamine receptor (Rattus norvegicus) (UniProt P19020); experiment: Binding affinity to dopamine D3 receptor in rat olfactory tubercle by liquid scintillation counting method
[14] = Chemical stability at pH 1.3 assessed as observed rate constant; format: physicochemical; conditions: buffer; how it was run: as §2
Plasma [15] = experiment: Enzymatic stability of the compound in rat plasma assessed observed rate constant; format: ADME, cell-free
How it was run: (§3)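 Hydrolysis was followed at 37 °C in rat, mouse or human plasma. Half-life (h) and observed rate constant (h⁻¹) were derived; means ± SD of three experiments.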

[16] = Enzymatic stability of the compound in mouse plasma assessed as half life; format: ADME, cell-free; how it was run: as §3
Homo sapiens = species on record: Homo sapiens; experiment: Binding affinity to dopamine D4.2 receptor (unknown origin) by liquid scintillation counting method
[17] = Chemical stability of the compound at pH 1.3 assessed as half life; format: physicochemical; conditions: buffer; how it was run: as §2
Plasma [18] = experiment: Enzymatic stability of the compound in mouse plasma assessed observed rate constant; format: ADME, cell-free; how it was run: as §3
[19] = target: 5-hydroxytryptamine receptor 2A (Rattus norvegicus) (UniProt P14842); experiment: Binding affinity to 5-HT2A receptor in rat cortex by liquid scintillation counting method
Mus musculus [20] = experiment: Reversal of 8 mg/kg, sc BD-1063-induced potentiation of morphine-induced antinociceptive activity in CD1 mouse model of mechanical nociception by measuring struggle response latency at 32 mg/kg, sc administered 30 mins before behavioral evaluation by paw pressure test; format: functional, organism-based; how it was run: as §1
[21] = Aqueous solubility of the compound; format: physicochemical
How it was run: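 Water solubility (mg/mL) was measured experimentally; mean ± SD of three experiments.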

Plasma [22] = experiment: Enzymatic stability of the compound in human plasma assessed observed rate constant; format: ADME, cell-free; how it was run: as §3
[23] = target: Adrenergic receptor alpha-1 (Rattus norvegicus) (UniProt P15823+P23944+P43140); experiment: Binding affinity to adrenergic alpha1 receptor in rat cortex by liquid scintillation counting method
[24] = Enzymatic stability of the compound in rat plasma assessed as half life; format: ADME, cell-free; how it was run: as §3
[25] = Enzymatic stability of the compound in human plasma assessed as half life; format: ADME, cell-free; how it was run: as §3
Mus musculus [26] = experiment: Antinociceptive activity in CD1 mouse model of mechanical nociception assessed as effect on struggle response latency at 8 mg/kg, sc administered 30 mins before behavioral evaluation by paw pressure test; format: functional, organism-based; how it was run: as §1

D(2) dopamine receptor, sequence (P61169 whole entry): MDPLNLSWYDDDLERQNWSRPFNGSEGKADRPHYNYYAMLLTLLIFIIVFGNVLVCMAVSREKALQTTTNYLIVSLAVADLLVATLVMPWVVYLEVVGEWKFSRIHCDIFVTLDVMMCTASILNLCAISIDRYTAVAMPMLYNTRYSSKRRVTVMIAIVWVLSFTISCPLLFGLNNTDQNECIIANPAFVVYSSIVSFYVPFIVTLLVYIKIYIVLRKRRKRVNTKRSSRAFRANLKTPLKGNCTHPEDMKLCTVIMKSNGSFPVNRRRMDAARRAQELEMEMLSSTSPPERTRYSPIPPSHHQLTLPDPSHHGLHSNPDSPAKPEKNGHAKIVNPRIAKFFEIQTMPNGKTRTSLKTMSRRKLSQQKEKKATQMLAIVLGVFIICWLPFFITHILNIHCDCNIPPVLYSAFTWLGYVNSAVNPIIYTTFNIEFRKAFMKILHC
D(1A) dopamine receptor, sequence (P18901 whole entry): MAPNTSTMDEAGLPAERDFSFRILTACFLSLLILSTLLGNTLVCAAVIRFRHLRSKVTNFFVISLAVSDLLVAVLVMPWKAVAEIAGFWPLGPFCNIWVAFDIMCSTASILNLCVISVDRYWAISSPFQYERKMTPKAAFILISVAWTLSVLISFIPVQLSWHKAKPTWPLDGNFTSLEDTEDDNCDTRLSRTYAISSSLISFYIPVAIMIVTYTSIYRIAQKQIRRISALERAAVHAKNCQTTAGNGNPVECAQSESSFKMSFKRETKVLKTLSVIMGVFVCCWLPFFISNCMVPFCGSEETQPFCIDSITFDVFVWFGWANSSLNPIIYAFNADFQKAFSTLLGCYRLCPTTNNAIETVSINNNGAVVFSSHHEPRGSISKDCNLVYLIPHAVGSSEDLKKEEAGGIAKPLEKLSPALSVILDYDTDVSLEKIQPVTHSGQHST
Sigma non-opioid intracellular receptor 1, sequence (Q60492 whole entry): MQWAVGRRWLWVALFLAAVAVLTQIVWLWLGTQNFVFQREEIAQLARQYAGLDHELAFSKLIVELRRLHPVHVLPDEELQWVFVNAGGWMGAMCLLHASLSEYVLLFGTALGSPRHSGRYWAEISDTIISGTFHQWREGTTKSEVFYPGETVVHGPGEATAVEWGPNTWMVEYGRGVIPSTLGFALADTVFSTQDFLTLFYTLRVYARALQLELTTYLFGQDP
D(3) dopamine receptor (Rattus norvegicus), sequence (P19020 whole entry): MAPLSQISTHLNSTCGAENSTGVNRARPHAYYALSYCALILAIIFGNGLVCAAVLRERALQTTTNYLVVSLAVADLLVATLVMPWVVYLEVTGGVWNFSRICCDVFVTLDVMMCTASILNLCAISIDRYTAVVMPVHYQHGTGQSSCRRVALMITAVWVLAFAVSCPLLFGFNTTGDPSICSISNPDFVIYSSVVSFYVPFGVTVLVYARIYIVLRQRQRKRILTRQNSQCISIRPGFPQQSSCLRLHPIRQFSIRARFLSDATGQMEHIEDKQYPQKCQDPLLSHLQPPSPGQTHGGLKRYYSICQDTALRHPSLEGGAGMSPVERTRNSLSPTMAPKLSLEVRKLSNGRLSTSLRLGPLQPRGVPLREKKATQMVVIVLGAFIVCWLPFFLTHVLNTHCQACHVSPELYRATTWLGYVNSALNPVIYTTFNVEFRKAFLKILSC
5-hydroxytryptamine receptor 2A (Rattus norvegicus), sequence (P14842 whole entry): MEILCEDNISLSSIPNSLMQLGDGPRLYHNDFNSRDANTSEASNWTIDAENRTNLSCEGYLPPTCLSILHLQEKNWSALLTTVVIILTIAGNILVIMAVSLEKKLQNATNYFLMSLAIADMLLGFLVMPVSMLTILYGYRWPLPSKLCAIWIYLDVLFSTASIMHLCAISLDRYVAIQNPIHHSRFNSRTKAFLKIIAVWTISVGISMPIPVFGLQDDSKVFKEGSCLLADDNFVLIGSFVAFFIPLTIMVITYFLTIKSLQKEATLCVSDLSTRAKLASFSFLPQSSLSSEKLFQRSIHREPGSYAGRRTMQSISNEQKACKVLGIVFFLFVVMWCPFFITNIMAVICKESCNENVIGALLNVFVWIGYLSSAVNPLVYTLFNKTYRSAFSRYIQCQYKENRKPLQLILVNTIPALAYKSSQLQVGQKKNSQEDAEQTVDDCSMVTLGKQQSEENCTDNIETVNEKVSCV

SMILES	Ratio Ki (Cavia porcellus)	pKi [1]	pKi [2]	other results
CCOC(=O)[C@]1(c2ccccc2)C[C@@H]1CN1CCC(O)(c2ccc(Cl)cc2)CC1	42.2	7.24	8.87	–
CN1CC[C@]23c4c5ccc(O)c4O[C@H]2[C@@H](O)C=C[C@H]3[C@H]1C5	–	–	–	Activity (Mus musculus [3]): inactive
COC(=O)C1(c2ccccc2)CC1CN1CCC(O)(c2ccc(Cl)cc2)CC1 (single isomer, unassigned; (+)) [listing 1 of 2 here]	–	7.66	8.82	pKi (D(2) dopamine receptor): 5.49; pKi (D(1A) dopamine receptor): < 5.00
CC(C)OC(=O)[C@]1(c2ccccc2)C[C@H]1CN1CCC(O)(c2ccc(Cl)cc2)CC1	5	6.67	7.37	Activity (Mus musculus [4]): Dose-dependent effect; Activity (Mus musculus [5]): Active; Activity (Mus musculus [6]): inactive; Activity (Mus musculus [7]): inactive
CCCOC(=O)[C@@]1(c2ccccc2)C[C@H]1CN1CCC(O)(c2ccc(Cl)cc2)CC1	8.8	6.54	7.48	–
O=C(CCCN1CCC(O)(c2ccc(Cl)cc2)CC1)c1ccc(F)cc1 [HALOPERIDOL]	–	7.80	–	–
COC(=O)[C@@]1(c2ccccc2)C[C@@H]1CN1CCC(O)(c2ccc(Cl)cc2)CC1	1.1	6.85	6.89	pKi (D(2) dopamine receptor): 5.30; pKi (D(1A) dopamine receptor): < 5.00
CCOC(=O)[C@@]1(c2ccccc2)C[C@@H]1CN1CCC(O)(c2ccc(Cl)cc2)CC1	25	5.89	7.28	–
CCCOC(=O)[C@@]1(c2ccccc2)C[C@@H]1CN1CCC(O)(c2ccc(Cl)cc2)CC1	13.2	6.77	7.89	–
COC(=O)C1(c2ccccc2)CC1CN1CCC(O)(c2ccc(Cl)cc2)CC1 (single isomer, unassigned; (-))	–	7.63	8.25	pKi (D(2) dopamine receptor): 6.42; pKi (D(1A) dopamine receptor): < 5.00
O=C(O)[C@@]1(c2ccccc2)C[C@@H]1CN1CCC(O)(c2ccc(Cl)cc2)CC1	1.5	6.19	6.35	–
CCCOC(=O)[C@]1(c2ccccc2)C[C@@H]1CN1CCC(O)(c2ccc(Cl)cc2)CC1	10.4	6.84	7.85	–
CC(C)OC(=O)[C@]1(c2ccccc2)C[C@@H]1CN1CCC(O)(c2ccc(Cl)cc2)CC1	10.5	6.68	7.70	Activity (Mus musculus [8]): inactive; Activity (Mus musculus [7]): inactive
CCCN1CCC=C(c2cc(-c3ccc(C)cc3)no2)C1	–	–	8.37	–
COC(=O)[C@]1(c2ccccc2)C[C@H]1CN1CCC(O)(c2ccc(Cl)cc2)CC1	3.6	7.40	7.96	pKi (D(2) dopamine receptor): 5.25; pKi (D(1A) dopamine receptor): < 5.00
CCCOC(=O)[C@]1(c2ccccc2)C[C@H]1CN1CCC(O)(c2ccc(Cl)cc2)CC1	6.1	7.14	7.92	–
CC(C)OC(=O)[C@@]1(c2ccccc2)C[C@H]1CN1CCC(O)(c2ccc(Cl)cc2)CC1	24.4	5.79	7.17	Activity (Mus musculus [8]): inactive; Activity (Mus musculus [5]): Active; Activity (Mus musculus [9]): Active; Activity (Mus musculus [7]): inactive
COC(=O)C1(c2ccccc2)CC1CN1CCC(O)(c2ccc(Cl)cc2)CC1 (racemic)	–	7.21	7.84	pKi (D(2) dopamine receptor): 5.28; pKi (D(1A) dopamine receptor): < 5.00
COC(=O)C1(c2ccccc2)CC1CN1CCC(O)(c2ccc(Cl)cc2)CC1 (single isomer, unassigned; (+)) [listing 2 of 2 here]	14.5	–	–	–
CC(C)OC(=O)[C@@]1(c2ccccc2)C[C@@H]1CN1CCC(O)(c2ccc(Cl)cc2)CC1	> 250	5.74	8.15	half-life [10]: 91 h; Activity [11]: inactive; K [12]: 0.009 h⁻¹; Activity [13]: inactive; K [14]: 0.009 h⁻¹; K (Plasma [15]): 3.26 h⁻¹; half-life [16]: 1.14 h; Activity (Homo sapiens): inactive; half-life [17]: 83.6 h; K (Plasma [18]): 0.51 h⁻¹; Activity (Mus musculus [5]): inactive; Activity [19]: inactive; Activity (Mus musculus [20]): Active; solubility [21]: 3100 µg/mL (≈ 7.24 mM); K (Plasma [22]): 0.01 h⁻¹; Activity [23]: inactive; half-life [24]: 0.38 h; half-life [25]: 65.2 h
CN1CCN(CCc2ccc(Cl)c(Cl)c2)CC1	–	–	–	Activity (Mus musculus [26]): Active
CCOC(=O)[C@]1(c2ccccc2)C[C@H]1CN1CCC(O)(c2ccc(Cl)cc2)CC1	2.4	6.97	7.35	–
CCOC(=O)[C@@]1(c2ccccc2)C[C@H]1CN1CCC(O)(c2ccc(Cl)cc2)CC1	20.4	6.04	7.35	–
